Reference: ChEMBL document CHEMBL4396873, “Discovery of Potent, Selective, and Short-Acting Peptidic V2 Receptor Agonists” (J Med Chem, 2019)
Activity calls are given as the source filed them. The calls are words filed in the database; no cut-off is given here. Numbered stars: 1 amine (or outer) side, 2 acyl side, 3 side chain; on linkers, the order of the positions; unused ones are H or OH. Bridge positions count the residues as written; N and C are the ends. Square brackets hold non-standard residues; d marks the D form. Peptide text beside a SMILES is read from it. * marks the point of attachment. Phe(4-Cl) = N[C@@H](Cc1ccc(Cl)cc1)C(=O)O; Phe(4-F) = N[C@@H](Cc1ccc(F)cc1)C(=O)O; 2Thi = N[C@@H](Cc1cccs1)C(=O)O; Agmatine = N=C(N)NCCCCN*; Thz = O=C(O)[C@@H]1CSCN1; X1 = O=C(CCC[*:2])[*:1]

Key:
[1] = biological target: T1, Oxytocin receptor (Homo sapiens) (UniProt P30559); test: Agonist activity at human OTR stably expressed in CHOK1 cells up to 10000 nM by NFAT-luciferase reporter gene assay; type: cell-based
T1 sequence (whole entry): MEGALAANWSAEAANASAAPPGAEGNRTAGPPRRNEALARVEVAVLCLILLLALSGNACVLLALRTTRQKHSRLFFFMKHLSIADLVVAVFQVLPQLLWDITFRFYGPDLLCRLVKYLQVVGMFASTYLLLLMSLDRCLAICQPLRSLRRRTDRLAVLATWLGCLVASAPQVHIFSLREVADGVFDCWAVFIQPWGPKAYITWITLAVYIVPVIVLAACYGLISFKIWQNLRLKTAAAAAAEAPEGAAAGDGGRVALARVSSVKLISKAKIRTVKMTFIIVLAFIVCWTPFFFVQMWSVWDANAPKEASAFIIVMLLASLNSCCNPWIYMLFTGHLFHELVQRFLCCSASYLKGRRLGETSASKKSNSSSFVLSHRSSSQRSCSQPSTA

Vasopressin V1a receptor = Vasopressin V1a receptor (Homo sapiens, UniProt P37288); test: Agonist activity at recombinant human V1a receptor expressed in HEK293 cells up to 1000 nM measured after 5 hrs by luciferase reporter gene assay; type: cell-based; details: hek293, 5 h
Chain of Vasopressin V1a receptor (P37288 whole entry): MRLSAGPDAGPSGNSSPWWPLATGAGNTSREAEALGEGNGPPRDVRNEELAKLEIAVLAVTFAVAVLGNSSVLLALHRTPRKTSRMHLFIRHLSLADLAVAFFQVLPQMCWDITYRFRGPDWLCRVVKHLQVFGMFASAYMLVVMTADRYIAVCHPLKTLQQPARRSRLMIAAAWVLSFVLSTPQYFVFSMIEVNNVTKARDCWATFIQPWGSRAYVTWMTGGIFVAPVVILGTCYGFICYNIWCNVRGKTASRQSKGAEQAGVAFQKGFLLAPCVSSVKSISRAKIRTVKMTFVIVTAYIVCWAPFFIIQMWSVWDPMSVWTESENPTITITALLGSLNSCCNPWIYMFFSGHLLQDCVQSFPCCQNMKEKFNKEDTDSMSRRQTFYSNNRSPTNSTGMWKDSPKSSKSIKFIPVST

[2] = Protein binding in rat plasma at 200 to 1000 ng/ml measured after 15 mins by UC-LC/MS/MS analysis; type: ADME, cell-free; details: read-out: PPB (converted)
Procedure, shortened: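 Peptide spiked into rat plasma to final 200-1000 ng/mL, incubated 15 min at 37 °C, ultracentrifuged at 773,000 xg for 30 min at 37 °C; middle-layer sample quantified by LC/MS/MS; binding (%) = (Ci − Cm)/Ci × 100; quadruplicate.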

[3] = Clearance in Sprague-Dawley rat at 0.1 mg/kg, iv administered as cassette dose by LC-MS/MS analysis; type: ADME, organism-based; details: in vivo
[4] = Non-renal clearance in nephrectomized Sprague-Dawley rat at 0.1 mg/kg, iv administered as cassette dose by LC-MS/MS analysis; type: ADME, organism-based; details: in vivo

SMILES: CCCNC(=O)[C@@H](CCCNC(=N)N)NC(=O)[C@@H]1CCCN1C(=O)[C@@H]1CSCCCC(=O)N[C@@H](Cc2ccc(Cl)cc2)C(=O)N[C@@H](Cc2cccs2)C(=O)N[C@@H](C(C)C)C(=O)N[C@@H](CC(N)=O)C(=O)N1
- Activity [1]: inactive
- Activity (Vasopressin V1a receptor): Not Active
- fraction unbound at […] [2]: 0.16
- clearance [3]: 26 mL/min/kg
- CL [4]: 59%

SMILES: CCNC(=O)[C@@H](CCCNC(=N)N)NC(=O)[C@@H]1CCCN1C(=O)[C@@H]1CSCCCC(=O)N[C@@H](Cc2ccc(Cl)cc2)C(=O)N[C@@H](Cc2cccs2)C(=O)N[C@@H](C(C)C)C(=O)N[C@@H](CC(N)=O)C(=O)N1
- Activity [1]: inactive
- Activity (Vasopressin V1a receptor): Not Active
- fraction unbound at […] [2]: 0.16
- clearance [3]: 10 mL/min/kg
- CL [4]: 49%

SMILES: CC(C)[C@@H]1NC(=O)[C@H](Cc2cccs2)NC(=O)[C@H](Cc2ccc(Cl)cc2)NC(=O)CCCSC[C@@H](C(=O)N2CCC[C@H]2C(=O)N[C@H](CCCNC(=N)N)C(=O)NC2CC2)NC(=O)[C@H](CC(N)=O)NC1=O
- Activity [1]: inactive
- Activity (Vasopressin V1a receptor): Not Active
- fraction unbound at […] [2]: 0.09
- clearance [3]: 10 mL/min/kg
- CL [4]: 67%

SMILES: CC(C)[C@@H]1NC(=O)[C@H](Cc2ccc(F)cc2)NC(=O)[C@H](Cc2ccc(Cl)cc2)NC(=O)CCCSC[C@@H](C(=O)N2CSC[C@H]2C(=O)NCCCCNC(=N)N)NC(=O)[C@H](CC(N)=O)NC1=O ([Phe(4-Cl)][Phe(4-F)]VNC[Thz]-Agmatine; linker N-5 via X1)
- Activity [1]: inactive
- Activity (Vasopressin V1a receptor): Not Active
- fraction unbound at […] [2]: 0.04
- clearance [3]: 9.9 mL/min/kg
- CL [4]: 85%

SMILES: CC(C)CNC(=O)[C@H](CCCNC(=N)N)NC(=O)[C@@H]1CCCN1C(=O)[C@@H]1CSCCCC(=O)N[C@@H](Cc2ccc(Cl)cc2)C(=O)N[C@@H](Cc2cccs2)C(=O)N[C@@H](C(C)C)C(=O)N[C@@H](CC(N)=O)C(=O)N1
- Activity [1]: inactive
- Activity (Vasopressin V1a receptor): Not Active
- fraction unbound at […] [2]: 0.16
- clearance [3]: 51 mL/min/kg

SMILES: CCNC(=O)[C@@H](CCCNC(=N)N)NC(=O)[C@@H]1CSCN1C(=O)[C@@H]1CSCCCC(=O)N[C@@H](Cc2ccc(Cl)cc2)C(=O)N[C@@H](Cc2cccs2)C(=O)N[C@@H](C(C)C)C(=O)N[C@@H](CC(N)=O)C(=O)N1
- Activity [1]: inactive
- Activity (Vasopressin V1a receptor): Not Active
- fraction unbound at […] [2]: 0.07
- clearance [3]: 28 mL/min/kg
- CL [4]: 80%

SMILES: CC(C)[C@@H]1NC(=O)[C@H](Cc2ccc(F)cc2)NC(=O)[C@H](Cc2ccc(O)cc2)NC(=O)CCCSC[C@@H](C(=O)N2CCC[C@H]2C(=O)NCCCCNC(=N)N)NC(=O)[C@H](CC(N)=O)NC1=O (Y[Phe(4-F)]VNCP-Agmatine; linker N-5 via X1)
- Activity [1]: inactive
- Activity (Vasopressin V1a receptor): Not Active
- fraction unbound at […] [2]: 0.69
- clearance [3]: 8.7 mL/min/kg
- CL [4]: 45%

SMILES: CCNC(=O)[C@@H](CCCNC(=N)N)NC(=O)[C@@H]1C[C@@H](O)CN1C(=O)[C@@H]1CCSCCC(=O)N[C@@H](Cc2ccc(Cl)cc2)C(=O)N[C@@H](Cc2cccs2)C(=O)N[C@@H](C(C)C)C(=O)N[C@@H](CC(N)=O)C(=O)N1
- Activity [1]: inactive
- Activity (Vasopressin V1a receptor): Not Active
- fraction unbound at […] [2]: 0.1
- clearance [3]: 4 mL/min/kg
- CL [4]: 58%

SMILES: CC(C)CNC(=O)[C@@H](CCCNC(=N)N)NC(=O)[C@@H]1C[C@@H](O)CN1C(=O)[C@@H]1CSCCCC(=O)N[C@@H](Cc2ccc(Cl)cc2)C(=O)N[C@@H](Cc2cccs2)C(=O)N[C@@H](C(C)C)C(=O)N[C@@H](CC(N)=O)C(=O)N1
- Activity [1]: inactive
- Activity (Vasopressin V1a receptor): Not Active
- fraction unbound at […] [2]: 0.13
- clearance [3]: 7.8 mL/min/kg

SMILES: CC(C)[C@@H]1NC(=O)[C@H](Cc2cccs2)NC(=O)[C@H](Cc2ccc(Cl)cc2)NC(=O)CCCSC[C@@H](C(=O)N2CCC[C@H]2C(=O)N[C@H](CCCNC(=N)N)C(=O)NCc2ccccc2)NC(=O)[C@H](CC(N)=O)NC1=O
- Activity [1]: inactive
- Activity (Vasopressin V1a receptor): Not Active
- fraction unbound at […] [2]: 0.1
- clearance [3]: 23 mL/min/kg
- CL [4]: 84%

SMILES: CC(C)CNC(=O)[C@@H](CCCNC(=N)N)NC(=O)[C@@H]1CCCN1C(=O)[C@@H]1CCSCCC(=O)N[C@@H](Cc2ccc(Cl)cc2)C(=O)N[C@@H](Cc2ccccc2)C(=O)N[C@@H](C(C)C)C(=O)N[C@@H](CC(N)=O)C(=O)N1
- Activity [1]: inactive
- Activity (Vasopressin V1a receptor): Not Active
- fraction unbound at […] [2]: 0.05
- clearance [3]: 5.4 mL/min/kg
- CL [4]: 88%

SMILES: CCCCNC(=O)[C@@H](CCCNC(=N)N)NC(=O)[C@@H]1CCCN1C(=O)[C@@H]1CSCCCC(=O)N[C@@H](Cc2ccc(Cl)cc2)C(=O)N[C@@H](Cc2cccs2)C(=O)N[C@@H](C(C)C)C(=O)N[C@@H](CC(N)=O)C(=O)N1
- Activity [1]: inactive
- Activity (Vasopressin V1a receptor): Not Active
- fraction unbound at […] [2]: 0.11
- clearance [3]: 31 mL/min/kg
- CL [4]: 57%

SMILES: CC(C)[C@@H]1NC(=O)[C@H](Cc2cccs2)NC(=O)[C@H](Cc2ccc(Cl)cc2)NC(=O)CCCSC[C@@H](C(=O)N2CCC[C@H]2C(=O)N[C@H](CCCNC(=N)N)C(=O)NCC2CC2)NC(=O)[C@H](CC(N)=O)NC1=O
- Activity [1]: inactive
- Activity (Vasopressin V1a receptor): Not Active
- fraction unbound at […] [2]: 0.16
- clearance [3]: 21 mL/min/kg

SMILES: CC(C)CNC(=O)[C@@H](CCCNC(=N)N)NC(=O)[C@@H]1CCCN1C(=O)[C@@H]1CSCCCC(=O)N[C@@H](Cc2ccc(Cl)cc2)C(=O)N[C@@H](Cc2cccs2)C(=O)N[C@@H](C(C)C)C(=O)N[C@@H](CC(N)=O)C(=O)N1
- Activity [1]: inactive
- Activity (Vasopressin V1a receptor): Not Active
- fraction unbound at […] [2]: 0.14
- clearance [3]: 24 mL/min/kg
- CL [4]: 63%

SMILES: CC(C)[C@@H]1NC(=O)[C@H](Cc2cccs2)NC(=O)[C@H](Cc2ccc(Cl)cc2)NC(=O)CCCSC[C@@H](C(=O)N2CSC[C@H]2C(=O)NCCCCNC(=N)N)NC(=O)[C@H](CC(N)=O)NC1=O ([Phe(4-Cl)][2Thi]VNC[Thz]-Agmatine; linker N-5 via X1)
- Activity [1]: inactive
- Activity (Vasopressin V1a receptor): Not Active
- fraction unbound at […] [2]: 0.16
- clearance [3]: 16 mL/min/kg
- CL [4]: 90%

SMILES: CCNC(=O)[C@@H](CCCNC(=N)N)NC(=O)[C@@H]1CCCN1C(=O)[C@@H]1CSSCCC(=O)N[C@@H](Cc2ccc(Cl)cc2)C(=O)N[C@@H](Cc2ccccc2)C(=O)N[C@@H](C(C)C)C(=O)N[C@@H](CC(N)=O)C(=O)N1
- Activity (Vasopressin V1a receptor): Not Active
- fraction unbound at […] [2]: 0.05
- clearance [3]: 7.1 mL/min/kg
- CL [4]: 47%

SMILES: CC(C)CNC(=O)[C@@H](CCCNC(=N)N)NC(=O)[C@@H]1CCCN1C(=O)[C@@H]1CCSCCC(=O)N[C@@H](Cc2ccc(Cl)cc2)C(=O)N[C@@H](Cc2cccs2)C(=O)N[C@@H](C(C)C)C(=O)N[C@@H](CC(N)=O)C(=O)N1
- Activity [1]: inactive
- Activity (Vasopressin V1a receptor): Not Active

SMILES: CC(C)[C@@H]1NC(=O)[C@H](Cc2ccc(F)cc2)NC(=O)[C@H](Cc2ccc(Cl)cc2)NC(=O)CCCSC[C@@H](C(=O)N2CCC[C@H]2C(=O)NCCCCNC(=N)N)NC(=O)[C@H](CC(N)=O)NC1=O ([Phe(4-Cl)][Phe(4-F)]VNCP-Agmatine; linker N-5 via X1)
- Activity [1]: inactive
- Activity (Vasopressin V1a receptor): Not Active
- fraction unbound at […] [2]: 0.06
- clearance [3]: 7.5 mL/min/kg
